Measurements from ChEMBL document CHEMBL5532703, “A new class of 7-deazaguanine agents targeting autoimmune diseases: dramatic reduction of synovial fibroblast IL-6 production from human rheumatoid arthritis patients and improved performance against murine experimental autoimmune encephalomyelitis” (RSC Med Chem, 2024).
The source made the active and inactive calls. The calls are words filed in the database; no cut-off is given here.

What was measured:
Synovial fibroblasts [1] = experiment: Anti-inflammatory activity in human Synovial fibroblasts derived from rheumatoid arthritis patient assessed as reduction in TNF-alpha induced IL-6 production at 200 uM measured after 72 hrs by ELISA; type: functional, cell-based
Procedure, shortened: (§1)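 Synovial fibroblasts came from collagenase-digested (1 mg/mL, 4 h, 37 °C) RA patient biopsies, grown in RPMI-1640 with 10% FCS and used at passages 3–8. Cultures were stimulated with TNFα (10 ng/mL) while exposed to compound, with medium and compound renewed at 24 h. Supernatants were collected at 72 h for IL-6 ELISA, relative to a 4% DMSO/PBS vehicle control.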

Mus musculus [2] = experiment: Anti-inflammatory activity in complete Freund's adjuvant/MOG (35 to 55 residues)/pertussis toxin-induced experimental autoimmune encephalomyelitis C57BL/6 mouse model assessed as decrease in disease progression at 9 mg/kg,ip administration observed after 7 days; type: functional, organism-based; settings: time 7.0 day
Procedure, shortened: (§2)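 Female C57BL/6 mice, 10–12 weeks old and about 20 g, with EAE induced by s.c. CFA/MOG plus i.p. pertussis toxin on days 0 and 2. Mice entered the study at clinical score 1.5–2, which was day 0, and were randomised. Each received 200 µL i.p. daily for 7 days of 4 mM compound (equimolar dosing) in 4% DMSO/PBS, made fresh. Vehicle controls were used, n = 4–5, with clinical scores recorded daily post treatment.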

Mus musculus [3] = experiment: Anti-inflammatory activity in complete Freund's adjuvant/MOG (35 to 55 residues)/pertussis toxin-induced experimental autoimmune encephalomyelitis C57BL/6 mouse model assessed as decrease in disease progression at 9 mg/kg,ip administration observed after 3 days; type: functional, organism-based; settings: time 3.0 day; procedure, shortened: as §2
Mus musculus [4] = experiment: Anti-inflammatory activity in complete Freund's adjuvant/MOG (35 to 55 residues)/pertussis toxin-induced experimental autoimmune encephalomyelitis C57BL/6 mouse model assessed as decrease in disease progression at 16 mg/kg,ip administration observed after 1 day; type: functional, organism-based; procedure, shortened: as §2
Mus musculus [5] = experiment: Anti-inflammatory activity in complete Freund's adjuvant/MOG (35 to 55 residues)/pertussis toxin-induced experimental autoimmune encephalomyelitis C57BL/6 mouse model assessed as decrease in disease progression at 16 mg/kg,ip administration observed after 2 days; type: functional, organism-based; settings: time 2.0 day; procedure, shortened: as §2
Synovial fibroblasts [6] = experiment: Anti-inflammatory activity in human Synovial fibroblasts derived from rheumatoid arthritis patient assessed as reduction in TNF-alpha induced IL-6 production measured after 72 hrs by ELISA; type: functional, cell-based; procedure, shortened: as §1
Mus musculus [7] = experiment: Anti-inflammatory activity in complete Freund's adjuvant/MOG (35 to 55 residues)/pertussis toxin-induced experimental autoimmune encephalomyelitis C57BL/6 mouse model assessed as decrease in disease progression at 15 mg/kg,ip administration observed after 7 days; type: functional, organism-based; settings: time 7.0 day; procedure, shortened: as §2
Mus musculus [8] = experiment: Anti-inflammatory activity in complete Freund's adjuvant/MOG (35 to 55 residues)/pertussis toxin-induced experimental autoimmune encephalomyelitis C57BL/6 mouse model assessed as decrease in disease progression at 15 mg/kg,ip administration observed after 1 day; type: functional, organism-based; procedure, shortened: as §2
Mus musculus [9] = experiment: Anti-inflammatory activity in complete Freund's adjuvant/MOG (35 to 55 residues)/pertussis toxin-induced experimental autoimmune encephalomyelitis C57BL/6 mouse model assessed as decrease in disease progression at 15 mg/kg,ip administration observed after 3 days; type: functional, organism-based; settings: time 3.0 day; procedure, shortened: as §2
Mus musculus [10] = experiment: Anti-inflammatory activity in complete Freund's adjuvant/MOG (35 to 55 residues)/pertussis toxin-induced experimental autoimmune encephalomyelitis C57BL/6 mouse model assessed as decrease in disease progression at ip administration observed after 4 days; type: functional, organism-based; settings: time 4.0 day
Procedure, shortened: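 EAE in female C57BL/6 mice, induced with CFA/MOG s.c. and pertussis toxin i.p. Mice were enrolled at clinical score 1.5–2 and randomised, then dosed i.p. daily with compound diluted to 4 mM in 4% DMSO/PBS, 200 µL per mouse. This was a 4-day study, n = 5, with 4% DMSO/PBS vehicle controls. Clinical score was tracked daily after treatment started.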

Structure (SMILES)	Activity (Synovial fibroblasts [1])	further results
CO/N=C/c1c[nH]c2nc(N)[nH]c(=O)c12	Active	Activity (Mus musculus [2]): inactive; Activity (Mus musculus [3]): Active
Nc1nc2[nH]cc(CNCCNc3ccccc3)c2c(=O)[nH]1	Active	–
Nc1nc2[nH]cc(CNCCCc3ccsc3)c2c(=O)[nH]1	Active	–
Nc1nc2[nH]cc(CNCCC3(c4ccccc4)CC3)c2c(=O)[nH]1	Active	–
Nc1nc2[nH]cc(/C=N/OCc3ccccc3)c2c(=O)[nH]1	Active	–
Nc1nc2[nH]cc(CNCCC(=O)c3ccccc3)c2c(=O)[nH]1	Active	Activity (Mus musculus [4]): Active
CCC(CC)(CCNCc1c[nH]c2nc(N)[nH]c(=O)c12)c1ccccc1	Active	–
C[C@H](CCNCc1c[nH]c2nc(N)[nH]c(=O)c12)c1ccccc1	inactive	–
CC(C)(CCNCc1c[nH]c2nc(N)[nH]c(=O)c12)c1ccccc1	Active	Activity (Mus musculus [5]): Active
Nc1nc2[nH]cc(/C=N/O)c2c(=O)[nH]1	Active	Activity (Mus musculus [2]): Active
Nc1nc2[nH]cc(CNCC[C@@H](O)c3ccccc3)c2c(=O)[nH]1	Active	–
Nc1nc2[nH]cc(CNCCC3(c4ccccc4)SCCS3)c2c(=O)[nH]1	inactive	–
Nc1nc2[nH]cc(CNCCCc3ccccc3)c2c(=O)[nH]1	–	Activity (Synovial fibroblasts [6]): Dose-Dependent Effect; Activity (Mus musculus [7]): Active; Activity (Mus musculus [8]): Active; Activity (Mus musculus [9]): Active
CC(CCNCc1c[nH]c2nc(N)[nH]c(=O)c12)c1ccccc1 (stereo unspecified)	Active	–
Nc1nc2[nH]cc(CNCC[C@H](O)c3ccccc3)c2c(=O)[nH]1	Active	–
Nc1nc2[nH]cc(CNCCC(c3ccccc3)c3ccccc3)c2c(=O)[nH]1	Active	–
Nc1nc2[nH]cc(CNOCCc3ccccc3)c2c(=O)[nH]1	Active	Activity (Mus musculus [10]): Active
